Article PMC4650587 (Cell Research, 2014)
“Also recorded” adds a separate entry of the source. Like-named read-outs stand apart in the source and are kept apart here.

How the values were obtained:
[1] = target: CBM-KD interaction of AMPK; test: AlphaScreen interaction between isolated biotin-CBM and His6-KD in trans; type: binding, human
In short: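 Biotin-CBM (β2[75-163] avitag, biotinylated in vivo) was split in two. One half was phosphorylated in trans by CaMKKβ-phosphorylated His6-KD (CBM:KD 50:1, 4 h, RT), then freed of KD by Ni column and size exclusion. 100 nM biotin-CBM on streptavidin donor beads was paired with 100 nM His6-KD on Ni acceptor beads. Buffer: 50 mM MOPS pH 7.4, 50 mM NaF, 50 mM CHAPS, 0.1 mg/ml BSA.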

human α1β2γ1 AMPK [2] = test: Radioactive kinase assay; type: biochemical; settings: phosphorylated AMPK; 1 mg/ml glycogen
rat liver AMPK = settings: cited from earlier work
holo-AMPK = test: AlphaScreen CBM-KD interaction in holo-AMPK; type: binding, human; settings: glycogen 0.5 mg/ml, cyclodextrin 2 mM
[3] = system: recombinant, E. coli-expressed AMPK; settings: cited from earlier work
AMPK = settings: cited from earlier work
[4] = system: AID-αRIM / core AMPK(α1[395-550]-β2[187-272]-γ1); test: AlphaScreen interaction between biotinylated core AMPK and His6GST-AID-αRIM; type: binding, human; settings: wild-type AID-αRIM; AMP 0.2 mM, ATP 1 mM
In short: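 Two-protein AlphaScreen pairing 100 nM His6-tagged protein on nickel acceptor beads with 100 nM biotin-tagged protein on streptavidin donor beads. Biotinylated core AMPK (α1[395-550]-β2[187-272]-γ1) was an avitag fusion biotinylated in E. coli by co-expressed BirA with 40 μM biotin. Reactions ran in 50 mM MOPS pH 7.4, 50 mM NaF, 50 mM CHAPS, 0.1 mg/ml BSA, 0.2 mM AMP, 1 mM ATP.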

human α1β2γ1 AMPK [5] = target: human α1β2γ1 AMPK (Homo sapiens, UniProt P54619); type: biochemical
[6] = target: T1, AMPK γ1(24-327), γ-subunit of the crystallised holo-AMPK (human, UniProt P54619 24-327); test: crystal structure
[7] = target: T1, AMPK γ1(24-327), γ-subunit of the …; test: crystal structure; remark: listed apart in the source

T1 sequence (P54619 24-327): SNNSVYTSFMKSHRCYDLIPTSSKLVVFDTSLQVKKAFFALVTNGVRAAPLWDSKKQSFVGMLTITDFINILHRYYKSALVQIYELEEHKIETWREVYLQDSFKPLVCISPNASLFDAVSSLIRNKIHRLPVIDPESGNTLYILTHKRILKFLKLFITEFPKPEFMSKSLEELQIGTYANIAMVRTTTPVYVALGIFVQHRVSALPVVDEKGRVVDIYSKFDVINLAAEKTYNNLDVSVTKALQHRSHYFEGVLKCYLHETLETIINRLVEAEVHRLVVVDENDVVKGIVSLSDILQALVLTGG
Sequence of human α1β2γ1 AMPK (Homo sapiens, UniProt P54619) (P54619 24-327, one chain of several): as the sequence (P54619 24-327) above
Sequence of human α1β2γ1 AMPK (Homo sapiens, UniProt P54619) (Q13131 20-559 partner, one chain of several): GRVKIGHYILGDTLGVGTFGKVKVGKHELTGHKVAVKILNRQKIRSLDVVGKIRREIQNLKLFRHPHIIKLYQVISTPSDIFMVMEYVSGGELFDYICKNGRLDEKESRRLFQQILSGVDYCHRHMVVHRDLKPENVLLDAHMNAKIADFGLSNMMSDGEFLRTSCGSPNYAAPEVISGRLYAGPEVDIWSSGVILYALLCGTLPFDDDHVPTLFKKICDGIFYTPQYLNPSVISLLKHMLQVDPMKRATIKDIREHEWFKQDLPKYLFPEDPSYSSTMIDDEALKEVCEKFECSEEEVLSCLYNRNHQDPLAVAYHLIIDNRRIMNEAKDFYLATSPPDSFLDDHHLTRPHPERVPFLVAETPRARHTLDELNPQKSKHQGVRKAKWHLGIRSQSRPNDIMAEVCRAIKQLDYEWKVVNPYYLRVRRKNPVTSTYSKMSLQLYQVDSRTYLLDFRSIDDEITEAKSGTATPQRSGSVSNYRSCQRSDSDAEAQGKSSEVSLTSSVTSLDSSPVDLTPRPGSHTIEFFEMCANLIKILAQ

glycogen
effect on CBM-KD interaction signal ([1]; phosphorylated and non-phosphorylated CBM, glycogen 0.5 mg/ml): almost abolished this interaction | effect on AMPK catalytic activity (human α1β2γ1 AMPK [2]): failed to detect an effect | effect on activity of immunoprecipitated native rat liver AMPK (rat liver AMPK): more substantially inhibit | effect on activity of purified rat liver AMPK (rat liver AMPK; purified rat liver AMPK): did not detect an effect | effect on AlphaScreen signal of holo-AMPK (CBM-KD) (holo-AMPK; non-phosphorylated AMPK): significant (P < 0.01) signal decrease | effect on AlphaScreen signal of holo-AMPK (CBM-KD) (holo-AMPK; phosphorylated AMPK): smaller decrease | effect on catalytic activity of recombinant AMPK [3]: mildly inhibit

N#Cc1c(O)c2c(-c3ccc(-c4ccccc4O)cc3)csc2[nH]c1=O [A769662]
effect on kinase activity (AMPK): increase kinase activity

Cc1ccc(Oc2nc3cc(-c4ccc5c(ccn5C)c4)c(Cl)cc3[nH]2)cc1C(=O)O [compound 991]
effect on kinase activity (AMPK): increase kinase activity

OC[C@H]1O[C@@H]2O[C@H]3[C@H](O)[C@@H](O)[C@@H](O[C@H]4[C@H](O)[C@@H](O)[C@@H](O[C@H]5[C@H](O)[C@@H](O)[C@@H](O[C@H]6[C@H](O)[C@@H](O)[C@@H](O[C@H]7[C@H](O)[C@@H](O)[C@@H](O[C@H]8[C@H](O)[C@@H](O)[C@@H](O[C@H]1[C@H](O)[C@H]2O)O[C@@H]8CO)O[C@@H]7CO)O[C@@H]6CO)O[C@@H]5CO)O[C@@H]4CO)O[C@@H]3CO [cyclodextrin, β-cyclodextrin hydrate]
effect on CBM-KD interaction signal ([1]; non-phosphorylated CBM, cyclodextrin 2 mM): greatly reduced the interaction; also recorded: strongly reduced the interaction | effect on CBM-KD interaction signal ([1]; phosphorylated CBM, cyclodextrin 2 mM): mildly; also recorded: only weakly reduced the interaction | effect on activity of immunoprecipitated native rat liver AMPK (rat liver AMPK): more substantially inhibit | effect on AlphaScreen signal of holo-AMPK (CBM-KD) (holo-AMPK; phosphorylated AMPK): smaller decrease | effect on catalytic activity of recombinant AMPK [3]: mildly inhibit

Nc1ncnc2c1ncn2[C@@H]1O[C@H](COP(=O)(O)OP(=O)(O)OP(=O)(O)O)[C@@H](O)[C@H]1O [ATP]
effect on AID-αRIM / core AMPK interaction signal [4]: decreased | change of luminescence signal, α-γ tagged AMPK (human α1β2γ1 AMPK [5]; 1 mM ATP): decreased the signal by a factor of two

Nc1ncnc2c1ncn2[C@@H]1O[C@H](COP(=O)(O)O)[C@@H](O)[C@H]1O [AMP]
effect on AID-αRIM / core AMPK interaction signal [4]: increased | change of luminescence signal, α-γ tagged AMPK (human α1β2γ1 AMPK [5]; 2 μM AMP): doubled the luminescence signal

B1: phosphorylated AMPK β2(76-272), β-subunit of the crystallised phosphorylated holo-AMPK (domain or fragment)
chain: ARPTVIRWSEGGKEVFISGSFNNWSTKIPLIKSHNDFVAILDLPEGEHQYKFFVDGQWVHDPSEPVVTSQLGTINNLIHVKKSDFEVFDALKLDSMESSETSCRDLSSSPPGPYGQEMYAFRSEERFKSPPILPPHLLQVILNKDTNISCDPALLPEPNHVMLNHLYALSIKDSVMVLSATHRYKKKYVTTLLYKPI
modifications: phosphoserine at 108 (autophosphorylated)
binding result [6]: binds

B2: non-phosphorylated AMPK β2(76-272), β-subunit of the crystallised non-phosphorylated holo-AMPK (domain or fragment)
chain: B1 chain
binding result [7]: binds
